Calls of active or inactive are those of the source. The rule behind the calls is not given here.

What all share (format): functional, cell-based
The test system of assay [1] is RAW. Description: Activation of mouse DN32 cells co-cultured with CD1d-transfected RAW cells assessed as IL-2 release at 100 ng/ml fixed and then pulsed for 3 hrs measured after 16 hrs by ELISA. The method, boiled down:
(§1)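 CD1d-transfected RAW cells were handled in one of two orders. In one, they were pulsed with 100 ng/ml lipid for 3 h, washed, then fixed with glutaraldehyde. In the other, they were fixed first, then pulsed for 3 h. 10^5 APC were co-cultured with 10^5 iNKT hybridoma cells for 16 h, and supernatant cytokines were measured by ELISA.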
(ELISA stands for enzyme-linked immunosorbent assay.)

Assay [2] can be described thus: Activation of human BM2a.3 cells co-cultured with CD1d-expressing U937 cells assessed as IFN-gamma release after 16 hrs by ELISA. Particulars: U-937. The method, boiled down: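 Human iNKT clone BM2a.3 (2.5×10^4) co-cultured with 2.5×10^4 U937 cells and a range of lipid concentrations; cytokines in culture supernatants measured by ELISA after 16 h.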
In a further assay the test system is DN32. Description: Activation of mouse DN32 cells in co-cultured with plate bound antigen presenting cell free CD1d-FC fusion protein assessed as IL-2 release after 16 hrs by ELISA. The method, boiled down: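 Plate-bound murine recombinant CD1d-Fc fusion protein loaded with lipid for 16 h, then washed; 5×10^4 iNKT hybridoma cells added per well, with no APC. Cytokines in culture supernatants measured by ELISA.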

Assay [3] relates to RAW. Description: Activation of mouse DN32 cells in co-cultured with CD1d-transfected RAW cells assessed as IL-2 release after 16 hrs by ELISA. The method in brief: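 Mouse iNKT hybridoma DN32 (5×10^4) co-cultured with 5×10^4 RAW cells, CD1d-transfected or untransfected, across a range of lipid concentrations; supernatant cytokines measured by ELISA at 16 h.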
Assay [4] relates to RAW. Description: Activation of mouse DN32 cells co-cultured with CD1d-transfected RAW cells assessed as IL-2 release at 100 ng/ml pulsed for 3 hrs and then fixed measured after 16 hrs by ELISA. The method, boiled down:
as §1

`CCCCCCCCCCCCCCCCCCCCCCCCCC(=O)N[C@@H](CO[C@H]1O[C@H](CO)[C@H](O)[C@H](O)[C@H]1O[C@H]1O[C@H](CO)[C@H](O)[C@H](O)[C@H]1O)[C@H](O)[C@H](O)CCCCCCCCCCCCCC`: the outcome in the assay with RAW [1] and in the assay with DN32 was inactive. Besides, the outcome (in assay [2]; with RAW [3]; in the assay with RAW [4]) was Active.

`CCCCCCCCCCCCCCCCCCCCCCCCCC(=O)N[C@@H](CO[C@H]1O[C@H](CO)[C@H](O)[C@H](O)[C@H]1O)[C@H](O)[C@H](O)CCCCCCCCCCCCCC`: the outcome (with RAW [1]; in assay [2]; in the assay with DN32; with RAW [3]; in the assay on RAW [4]) was Active.

Values taken from ChEMBL document CHEMBL1153633, “Synthesis and biological activity of alpha-galactosyl ceramide KRN7000 and galactosyl (alpha1-->2) galactosyl ceramide” (Bioorg Med Chem Lett, 2009).
